Read-outs that look alike come from different tables or passages of the source.
Legend:
[1] = target: T1, DUSP5 PD (Homo sapiens, UniProt Q16690); experiment: Spectral analysis of other xanthene dyes binding to DUSP5 PD protein; details: 4 μM compound, 4 μM protein
T1 sequence (Q16690 178-319 limits assumed): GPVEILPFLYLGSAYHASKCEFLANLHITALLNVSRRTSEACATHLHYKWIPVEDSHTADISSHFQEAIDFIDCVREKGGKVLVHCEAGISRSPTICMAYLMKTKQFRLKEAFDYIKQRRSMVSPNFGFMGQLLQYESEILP
Summary of the method: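 Each test compound at 4 μM in assay buffer, without or with 1 mM DTT, in 2 mL quartz cuvettes. Absorbance was scanned at 1 nm intervals from 400 to 600 nm. DUSP5 PD was then added to a final 4 μM and the sample rescanned. Blanks were buffer with or without DTT, plus buffer with 4 μM protein. Spectra without protein were subtracted from spectra with protein to give difference spectra.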

[2] = target: T1, DUSP5 PD; experiment: Reaction progress curve analysis of irreversible DUSP5 PD inactivation; format: biochemical; details: for fold less effective than merbromin (time-dependent inhibition): absence of DTT
[3] = target: T2, GST-DUSP5 (Homo sapiens, UniProt Q16690); experiment: Prestwick drug library pNPP enzyme assay screen; format: biochemical; details: 50 μM drug, 5 mM pNPP
T2 sequence (Q16690 178-319 limits assumed): T1 sequence (Q16690 178-319 limits assumed)

[4] = target: T1, DUSP5 PD; experiment: Steady-state competitive inhibition kinetics; format: biochemical; details: vs pNPP
Summary of the method: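 Initial DUSP5 PD velocities were measured across 3–81 mM pNPP and 0–30 μM test compound, in assay buffer with 1 mM DTT. The data were fitted globally to a steady-state competitive inhibition model (equation 5), giving Vmax, Km and Ki ± SE.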

[5] = target: T1, DUSP5 PD; experiment: DUSP5 phosphatase domain pNPP assay, IC50 from initial velocities; format: biochemical
Summary of the method: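 Recombinant DUSP5 phosphatase domain in 100 mM Tris, 100 mM NaCl, 5 mM MgCl2, pH 7.5, without or with 1 mM DTT, using 5 mM pNPP (near Km). Compound was serially diluted and enzyme added from a 25 μM stock. After 0, 30 or 60 min dark incubation, A405 was read every 30 s for 10 min at 25°C. Blank-subtracted slopes were normalised to vehicle controls and fitted to equation 2. Three or four trials of triplicate wells.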

[6] = target: T1, DUSP5 PD; experiment: LED illumination kinetic studies; format: biochemical; details: 555 nm LED, 30 min, 825 lux
Summary of the method: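 Samples of 4 mL containing 1 μM DUSP5 PD and 0, 1, 2 or 3.5 μM test compound were prepared at 20°C under <1 lux. They were then treated for 30 min, illuminated or light-shielded. Aliquots of 190 μL were started with pNPP (final 0, 3, 9, 27 mM), four replicates each, plated under <1 lux. A405 was read every 30 s for 10 min at 25°C. Initial velocities were globally fitted to the noncompetitive models (equations 6, 7).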

[7] = target: T1, DUSP5 PD; experiment: Incandescent bulb kinetic studies, noncompetitive inhibition models; format: biochemical
Summary of the method: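 DUSP5 PD (final 1 μM) in 100 mM Tris pH 7.5, 100 mM NaCl, 5 mM MgCl2, 1 mM DTT, precooled to 4°C. Incubated in glass tubes with test compound (1 mM aqueous stock, light-protected), either light-limited or under incandescent illumination. Substrate was 3, 9 or 27 mM pNPP, with pNPP-only background subtraction. Initial velocities came from linear fits of p-nitrophenolate (ε 18,000). Fits were global noncompetitive models: a single Ki (equation 6), or slope Kis and intercept Kii (equation 7).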

[8] = target: T1, DUSP5 PD; experiment: Binding of rose bengal to DUSP5 PD by UV-Vis spectral titration; details: read-out: Kd for binding to DUSP5; as printed in abstract/highlights
Summary of the method: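 Final protein was 0, 1.0, 2.0 and 3.0 μM with 1.08 μM compound, or 0–2.5 μM in 0.5 μM steps with 3.25 or 6.5 μM compound. Absorbance differences were fitted hyperbolically (equation 8) against total protein to obtain Absmax. Fractional absorbance was plotted versus total protein.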

[9] = target: T1, DUSP5 PD; experiment: Headspace gas sparging kinetic studies; format: biochemical; details: 1 μM rose bengal, illuminated 15 min
Summary of the method: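 Borosilicate tubes held 4 mL assay buffer with 1 μM DUSP5 PD, without or with 1 μM test compound. They were prepared shielded from light, stoppered and kept on ice. Ultrapure air, nitrogen or oxygen was passed through the headspace at 2.5 L/min by needle. Controls: enzyme without compound under room air. After illumination, pNPP hydrolysis was read at 405 nm every 30 s for 10 min at 25°C in 96-well plates, background-subtracted and converted to p-nitrophenolate.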

[10] = test system: ulcerative hemangioma; details: topical use in the clinic; cited from earlier work
[11] = cited from earlier work
[12] = Nephelometry; format: physicochemical; details: assay buffer pH 7.5 without vs with 1 mM DTT
Summary of the method: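 Aggregation was tested in 96-well plates using substrate-free assay buffer at pH 7.5, without or with 1 mM DTT. Serially diluted compound was added to give final concentrations of 1–100 μM or 1–300 μM, depending on compound.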

[13] = target: T3, GST-DUSP5 (full length DUSP5, pERK substrate) (Homo sapiens, UniProt Q16690); experiment: In vitro ERK dephosphorylation Western blot assay; format: biochemical
T3 sequence (Q16690 1-384): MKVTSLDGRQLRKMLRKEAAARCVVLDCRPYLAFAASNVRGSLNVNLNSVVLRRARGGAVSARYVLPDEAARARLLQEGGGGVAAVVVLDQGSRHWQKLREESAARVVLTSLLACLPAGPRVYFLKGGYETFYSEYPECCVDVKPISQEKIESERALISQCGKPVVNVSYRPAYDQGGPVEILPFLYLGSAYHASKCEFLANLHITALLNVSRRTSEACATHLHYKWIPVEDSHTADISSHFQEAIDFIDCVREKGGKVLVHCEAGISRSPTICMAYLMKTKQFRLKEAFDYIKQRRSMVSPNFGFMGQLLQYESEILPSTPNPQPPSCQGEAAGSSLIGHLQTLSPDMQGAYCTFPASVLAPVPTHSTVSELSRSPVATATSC

[14] = with 1 mM DTT, summary of data sets (Table 2)
[15] = without DTT, summary of data sets (Table 2)
[16] = IC50 against DUSP5 PD activity, with 1 mM DTT, 30 min incubation, mean ± SD
[17] = IC50 against DUSP5 PD activity, with 1 mM DTT, 60 min incubation, mean ± SD
[18] = IC50 against DUSP5 PD activity, without DTT, 30 min incubation, mean ± SD
[19] = IC50 against DUSP5 PD activity, without DTT, 60 min incubation, mean ± SD
[20] = without DTT, fit shown in Fig. 5c/6c
[21] = without DTT, fit of kobs replot to equation 4 (Fig. 5c/6c)

| Molecule | spectral shift upon addition of DUSP5 PD protein ([1]; with 1 mM DTT) | spectral shift upon addition of DUSP5 PD protein ([1]; without DTT) | Inhibitor mechanism (irreversible inactivation) ([2]; with 1 mM DTT) | kinact/KI [2, 14] [M⁻¹ s⁻¹] | Inhibitor mechanism (irreversible inactivation) ([2]; without DTT) | kinact/KI [2, 15] [M⁻¹ s⁻¹] | inhibitory activity with DUSP5 in library screen [3] | other results |
| --- | --- | --- | --- | --- | --- | --- | --- | --- |
| O=C1OC2(c3cc(Cl)c(O)cc3Oc3cc(O)c(Cl)cc32)c2ccccc21 [2’,7’-dichlorofluorescein] | no spectral differences | no spectral differences | single-step | 0.14 ± 0.02 | single-step | 0.41 ± 0.06 | – | – |
| N[C@@H](Cc1ccc(O)c(O)c1)C(=O)O [Levodopa] | – | – | – | – | – | – | showed inhibitory activity | – |
| O=C1OC2(c3ccccc31)c1cc(I)c(O)c(I)c1Oc1c2cc(I)c(O)c1I [Erythrosin B, 2’,4’,5’,7’-tetraiodofluorescein] | not diminished | spectrally shifted | single-step | 4.13 ± 0.13 | single-step | 4.65 ± 0.71 | – | steady-state inhibition mechanism [4]: competitive inhibitor; fold less effective than merbromin (time-dependent inhibition) [2]: roughly 10 fold |
| O=C1OC2(c3ccc(O)cc3Oc3cc(O)ccc32)c2ccccc21 [Fluorescein] | no spectral differences | no spectral differences | – | – | – | – | – | IC50 [5]: > 300 µM; IC50 [5, 16]: > 300 µM; IC50 [5, 17]: > 300 µM; IC50 [5, 18]: > 300 µM; IC50 [5, 19]: > 300 µM; inhibition of DUSP5 PD activity ([5]; concentrations up to 300 μM): did not inhibit |
| O=C(O)c1c(Cl)c(Cl)c(Cl)c(Cl)c1-c1c2cc(I)c(=O)c(I)c-2oc2c(I)c(O)c(I)cc12 [Rose Bengal, 4,5,6,7-tetrachloro-2’,4’,5’,7’-tetraiodofluorescein] | – | – | – | – | – | – | – | Ki of LED-illuminated samples relative to samples incubated in the dark [6]: about half; Kii, intercept inhibition constant (two Ki noncompetitive model, equation 7) ([7]; 15 min dark incubation): 2.25 ± 0.10 µM; Kii, intercept inhibition constant (two Ki noncompetitive model, equation 7) ([7]; 15 min light exposure): 0.55 ± 0.02 µM; steady-state inhibition mechanism ([7]; vs pNPP): noncompetitive inhibitor; Kd [8]: 0.69 µM; DUSP5 PD enzyme activity, oxygen-gassed vs other conditions [9]: significantly lower activities; DUSP5 PD enzyme velocity, nitrogen-gassed vs compressed air or oxygen [9]: significantly higher velocities |
| O.O=C1C(O)=C(O)C(=O)C(O)=C1O [Tetrahydroxy 1,4-quinone monohydrate] | – | – | – | – | – | – | showed inhibitory activity | – |
| COc1cc(NC(C)CCCN)c2ncccc2c1 (centres unmarked) [Primaquine diphosphate] | – | – | – | – | – | – | showed inhibitory activity | – |
| CN1CCC2(C)c3cc(O)ccc3N(C)C12.O=C(O)/C=C/C(=O)O (centres unmarked) [Eseroline fumarate salt] | – | – | – | – | – | – | showed inhibitory activity | – |
| O=C1OC2(c3ccccc31)c1cc(Br)c(O)c(Br)c1Oc1c2cc(Br)c(O)c1Br [Eosin Y, 2’,4’,5’,7’-tetrabromofluorescein] | not diminished | spectrally shifted | single-step | 0.9 ± 0.13 | two-step | 6.06 ± 2.43 | – | efficacy in ulcerative hemangioma patients [10]: showed efficacy; LD50 [11]: > 10 mmol/kg; IC50 [5, 16]: > 100 µM; IC50 [5, 17]: > 100 µM; IC50 [5, 18]: 63.3 ± 6.9 µM; IC50 [5, 19]: 37.6 ± 4.5 µM; Ki [2]: 43 µM; kinact [2]: 0.0002 s⁻¹; fold less effective than merbromin (time-dependent inhibition) [2]: roughly 10 fold; kinact/KI [2, 20]: 6.6 M⁻¹ s⁻¹; effect of DTT addition on compound aggregation [12]: little effect; IC50 [13]: 12.7 ± 3 µM |
| CN(C)[C@@H]1C(O)=C(C(=O)NCNCCCC[C@H](N)C(=O)O)C(=O)[C@@]2(O)C(O)=C3C(=O)c4c(O)cccc4[C@@](C)(O)[C@H]3C[C@@H]12 [Lymecycline] | – | – | – | – | – | – | showed inhibitory activity | – |
| Anthracin | – | – | – | – | – | – | showed inhibitory activity | – |
| Cyanocobalamin | – | – | – | – | – | – | showed inhibitory activity | – |
| O=C([O-])c1ccccc1-c1c2cc(Br)c(=O)cc-2oc2[c]([Hg+])c([O-])c(Br)cc12.[Na+].[Na+].[OH-] [Merbromin, 2’,7’-dibromo-5’-[hydroxy-mercurio]-fluorescein] | blunted | largest spectral shift | single-step | 6.22 ± 0.74 | two-step | 47.08 ± 4.66 | showed inhibitory activity | kinact/KI (slope of linear fit) ([2]; with 1 mM DTT, fit shown in Fig. 5c/6c): 6.0 M⁻¹ s⁻¹; kinact/KI (slope from the data fit) ([2]; with DTT, Fig. 5c): 6.0 M⁻¹; fold decrease of kinact/KI in the presence of DTT ([2]; with vs without DTT): 7.6 fold; Ki [2, 21]: 33 µM; kinact [2, 21]: 0.0014 s⁻¹; kinact/KI [2, 20]: 42.4 M⁻¹ s⁻¹; kinact/KI ([2]; without DTT, summary of data sets (Table 2), listed as merbromin): 47 M⁻¹ s⁻¹; effect of DTT addition on compound aggregation [12]: little effect; rank in secondary assay of pERK dephosphorylation among 8 screen hits ([13]; non-cell based western blot): most potent inhibitor |
| CC[N+](C)(CC)CCC[n+]1c(-c2ccccc2)c2cc(N)ccc2c2ccc(N)cc21.[I-].[I-] [Propidium iodide] | – | – | – | – | – | – | showed inhibitory activity | – |
| O=C1OC2(c3cc(Br)c(O)cc3Oc3cc(O)c(Br)cc32)c2ccccc21 [2’,7’-dibromofluorescein] | shifted slightly | shifted slightly | single-step | 0.84 ± 0.07 | single-step | 2.40 ± 0.48 | – | – |

Source: paper PMC6910256 (Journal of photochemistry and photobiology. A, Chemistry, 2019)
